RGS4 act: RGS4 potentiators or activators, primary screen, cell-based, HEK293 M3R inducible RGS4, calcium flux. 0.92% of 310,000 active. B-score at 10 µM. carbachol calcium flux Fluo4; stronger effect = lower value;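 active means B-score of the integrated calcium signal more than 4 SD below the library mean, with starting fluorescence not abnormally high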;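 further: negative B-score means reduced calcium response which marks RGS4 activation or potentiation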
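Assay system: Inducible-RGS4 HEK293 cells carrying M3 receptor | Schedule: Compound preincubation 20 min at room temperature before agonist | Signal: Kinetic calcium fluorescence imaging with Fluo4-AM dye, 2 µM | Read-out basis: B score from integrated fluorescence ratio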
MrgX1 PAM: positive allosteric modulators of MrgX1, primary screen, HEK293 cells, Fluo-4 calcium flux; Mas-related G-protein coupled receptor member X1 (Homo sapiens), Q96LB2; FDSS; stronger effect = higher value; B-score at 10 µM; 0.63% of 310,000 active;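 active means plate-corrected calcium response at least 3 library SD above typical, normal starting fluorescence, not activating the receptor alone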;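 further: compound read alongside a low EC10 to EC30 dose of BAM8-22 agonist; peak minus trough fluorescence over baseline measured at the second addition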
Target sequence (Q96LB2 whole entry, looked up): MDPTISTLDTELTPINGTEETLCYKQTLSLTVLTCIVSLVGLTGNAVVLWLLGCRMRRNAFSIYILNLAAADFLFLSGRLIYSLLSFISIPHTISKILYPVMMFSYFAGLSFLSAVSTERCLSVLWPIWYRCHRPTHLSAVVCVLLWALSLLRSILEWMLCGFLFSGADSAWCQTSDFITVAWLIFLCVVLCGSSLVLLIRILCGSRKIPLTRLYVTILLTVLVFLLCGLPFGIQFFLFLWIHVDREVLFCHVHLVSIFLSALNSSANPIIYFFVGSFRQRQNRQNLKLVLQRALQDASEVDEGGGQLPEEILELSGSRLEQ
MrgX1 agonist: agonists of human MrgX1 receptor, primary screen, HEK293 cells, Fluo-4 calcium flux; Fluo-4 calcium fluorescence, agonist mode; stronger effect = higher value; B-score at 10 µM; 0.44% of 310,000 active; AID 588627, 2011;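 active means calcium response B-score plate-corrected fluorescence ratio at least 3 library SD, with starting fluorescence B-score inside 5 SD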
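Material – MrgX1-expressing HEK293 cells · Input – 15,000 cells seeded per well · Dosing – compound as first of three additions · Times – overnight seeding, then 1 h dark dye loading · Measured by – kinetic Fluo-4 NW fluorescence of intracellular calcium · Read-out – B-scored fluorescence response ratio · Benchmarks – positive and negative control wells on each plate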
MrgX1 antag: antagonists of human MrgX1 receptor, primary screen, HEK293 cells, Fluo-4 calcium flux. 1.3% of 310,000 active. B-score at 10 µM. BAM8-22 antagonism; stronger effect = lower value;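 active means calcium-response B-score plate-corrected more than 3 library SD below zero, starting fluorescence within 5 deviations, no agonist response on first addition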;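 further: peak minus trough fluorescence over baseline after final BAM8-22 challenge near maximal dose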
RGS4 inh: RGS4 inhibitors, primary screen, cell-based, HEK293 M3R inducible RGS4, calcium flux. AID 463165, 2010. Fluo-4 calcium flux; stronger effect = higher value; triggered by carbachol at its EC20. 0.45% of 310,000 active. Regulator of G-protein signaling 4 (Homo sapiens), P49798. B-score at 10 µM;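 active means B-score, a plate-corrected calcium signal, over three deviations above library mean, with baseline fluorescence within five deviations of library mean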;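 further: RGS4 expression induced by doxycycline in cells with stable M3 receptor; B-score is computed from the integrated fluorescence ratio over baseline after carbachol; higher B-score means a larger calcium signal and so more RGS4 inhibition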
Target sequence (P49798 whole entry, looked up): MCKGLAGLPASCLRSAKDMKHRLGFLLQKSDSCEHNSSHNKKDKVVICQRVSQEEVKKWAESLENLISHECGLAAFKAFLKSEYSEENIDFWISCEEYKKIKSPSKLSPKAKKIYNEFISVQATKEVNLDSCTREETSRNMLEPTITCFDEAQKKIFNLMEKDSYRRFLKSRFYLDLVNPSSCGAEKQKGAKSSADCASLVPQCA
MrgX1 ant reconf: MrgX1 receptor antagonists, duplicate retest, confirmation, HEK293 cells, Fluo-4 calcium flux; shares compounds with MrgX1 antag; BAM8-22 calcium flux; stronger effect = lower value; remaining BAM8-22 calcium response % of control (stronger effect = lower value), % at 10 µM; 19% of 2,300 active; AID 602420, 2012;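 active means remaining agonist calcium response no higher than 100% minus 3 SD of agonist-only control wells, with starting fluorescence near control levels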;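 further: agonist BAM8-22 given at a near maximal EC90 to ECmax level; peak minus minimum fluorescence divided by baseline after agonist addition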
HEK293 Ca flux: nonspecific calcium signal in parental HEK293, confirmation, counter-screen for MrgX1 antagonist project, parental HEK293 cells, Fluo-4 calcium flux | fluorescence ratio F(max-min)/F0 at 10 µM | shares compounds with MrgX1 antag | 2% of 4,000 active | Fluo-4 calcium fluorescence, FDSS;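 active means duplicate-averaged calcium fluorescence ratio at least three times the standard deviation of buffer wells, a nonspecific response in parental cells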
HEK293 Ca counter: calcium response in parental HEK293 cells, primary screen, counter-screen for MrgX1 allosteric activator project, cell-based, Fluo-4 calcium flux, duplicate; shares compounds with MrgX1 antag; 0.4% of 4,000 active; fluorescence ratio F(max-min)/F0 at 10 µM; Fluo-4 fluorescence ratio; stronger effect = higher value; AID 624114, 2012;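 active means calcium fluorescence ratio, averaged over duplicates, at least 3 SD of the buffer-well ratio, meaning a nonspecific response in receptor-free cells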;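 further: untransfected parental HEK293 lacking MrgX1 used as counterscreen for MrgX1 allosteric activators; fluorescence change taken during the second addition on a kinetic imager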
HEK293 Ca cntr2: calcium response in parental HEK293 cells, primary screen, counter-screen for MrgX1 agonist project, cell-based, Fluo-4 calcium flux, duplicate, agonist mode. Fluo-4 calcium fluorescence (FDSS); stronger effect = higher value. shares compounds with MrgX1 antag. fluorescence ratio F(max-min)/F0 at 10 µM. 8.7% of 4,000 active. AID 624115, 2012;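 active means calcium fluorescence ratio at least three times the spread of buffer wells, meaning a non-specific response in parental cells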
* marks the source's active call; other numbers are inactive results. An excerpt weighted towards active compounds, which were near 3.5% of everything screened.

Results for O=S(=O)(NCCc1csc(-c2cccnc2)n1)c1cccs1 ?
RGS4 act: inactive; MrgX1 PAM: inactive; MrgX1 agonist: inactive; MrgX1 antag: inactive; RGS4 inh: inactive

Results for CC1CN(CCCCOc2ccc(Cl)c3ccccc23)CC(C)O1 (stereo unspecified) ?
RGS4 act: inactive; MrgX1 PAM: inactive; MrgX1 agonist: inactive; MrgX1 antag: inactive; RGS4 inh: inactive

What do the screens show for `CCCn1c(=N)n(CC(=O)c2cccs2)c2ccccc21`?
RGS4 act: inactive; MrgX1 PAM: inactive; MrgX1 agonist: inactive; MrgX1 antag: -4.6*; RGS4 inh: inactive; MrgX1 ant reconf: inactive; HEK293 Ca flux: inactive; HEK293 Ca counter: inactive; HEK293 Ca cntr2: inactive

Results for O=C(Nc1ccc(OC(F)(F)F)cc1)Oc1ccccc1N1CCCCC1 ?
RGS4 act: inactive; MrgX1 PAM: inactive; MrgX1 agonist: inactive; MrgX1 antag: -5.4*; RGS4 inh: inactive; MrgX1 ant reconf: inactive; HEK293 Ca flux: inactive; HEK293 Ca counter: inactive; HEK293 Ca cntr2: inactive

What do the screens show for `CCCCN(CCCC)C(=S)NC(=O)c1ccccc1Cl`?
RGS4 act: inactive; MrgX1 PAM: inactive; MrgX1 agonist: inactive; MrgX1 antag: inactive; RGS4 inh: inactive

What do the screens show for `COc1ccc(S(=O)(=O)Nc2ccc(F)cc2F)cc1C(=O)N1CCOCC1`?
RGS4 act: inactive; MrgX1 PAM: inactive; MrgX1 agonist: inactive; MrgX1 antag: inactive; RGS4 inh: inactive

Results for O=C(CNC(=O)c1ccc(Br)o1)NCc1ccc(Cl)cc1Cl ?
RGS4 act: inactive; MrgX1 PAM: inactive; MrgX1 agonist: inactive; MrgX1 antag: -4.8*; RGS4 inh: inactive; MrgX1 ant reconf: inactive; HEK293 Ca flux: inactive; HEK293 Ca counter: inactive; HEK293 Ca cntr2: inactive

Results for COc1ccccc1-n1c(C)nc2cc(C(=O)O)ccc21 ?
RGS4 act: inactive; MrgX1 PAM: inactive; MrgX1 agonist: inactive; MrgX1 antag: -4.8*; RGS4 inh: inactive; MrgX1 ant reconf: inactive; HEK293 Ca flux: inactive; HEK293 Ca counter: inactive; HEK293 Ca cntr2: inactive

How did COCc1cc(C)nc(SCC(=O)Nc2nc(C)cs2)c1C#N do in these assays?
RGS4 act: inactive; MrgX1 PAM: inactive; MrgX1 agonist: inactive; MrgX1 antag: inactive; RGS4 inh: inactive

Results for Nc1ccc(-c2nc3ccccc3[nH]2)cc1 ?
RGS4 act: inactive; MrgX1 PAM: inactive; MrgX1 agonist: inactive; MrgX1 antag: inactive; RGS4 inh: inactive

How did CCC(Sc1nc2c(cnn2-c2ccccc2)c(=O)[nH]1)C(=O)OC (stereo unspecified) do in these assays?
RGS4 act: inactive; MrgX1 PAM: inactive; MrgX1 agonist: inactive; MrgX1 antag: -5.2*; RGS4 inh: inactive; MrgX1 ant reconf: 82%*; HEK293 Ca flux: inactive; HEK293 Ca counter: inactive; HEK293 Ca cntr2: inactive

What do the screens show for `COc1cc(OC)nc(Oc2ccc(N)c(C)c2)n1`?
RGS4 act: inactive; MrgX1 PAM: inactive; MrgX1 agonist: inactive; MrgX1 antag: inactive; RGS4 inh: inactive

Results for COCCn1nnnc1CN1CCN(C(=O)c2ccco2)CC1 ?
RGS4 act: inactive; MrgX1 PAM: inactive; MrgX1 agonist: inactive; MrgX1 antag: -6.3*; RGS4 inh: inactive; MrgX1 ant reconf: inactive; HEK293 Ca flux: inactive; HEK293 Ca counter: inactive; HEK293 Ca cntr2: inactive

Results for COC(=O)c1cc(C(=O)OC)n(Cc2ccc(F)cc2)n1 ?
RGS4 act: inactive; MrgX1 PAM: inactive; MrgX1 agonist: inactive; MrgX1 antag: inactive; RGS4 inh: inactive

How did Cc1ccc2nc(SCCC#N)nc(C)c2c1 do in these assays?
RGS4 act: inactive; MrgX1 PAM: inactive; MrgX1 agonist: inactive; MrgX1 antag: -8.1*; RGS4 inh: inactive; MrgX1 ant reconf: inactive; HEK293 Ca flux: inactive; HEK293 Ca counter: inactive; HEK293 Ca cntr2: inactive

Results for CCN1c2ccc(S(=O)(=O)N3CCOCC3)cc2N(Cc2ccc(OC)cc2)C1C (stereo unspecified) ?
RGS4 act: inactive; MrgX1 PAM: inactive; MrgX1 agonist: inactive; MrgX1 antag: -4.7*; RGS4 inh: inactive; MrgX1 ant reconf: inactive; HEK293 Ca flux: inactive; HEK293 Ca counter: inactive; HEK293 Ca cntr2: inactive

How did O=C(NCCc1ccc(Cl)cc1)C1COc2ccccc2O1 (stereo unspecified) do in these assays?
RGS4 act: inactive; MrgX1 PAM: inactive; MrgX1 agonist: inactive; MrgX1 antag: inactive; RGS4 inh: inactive

What do the screens show for `COc1cc(NS(C)(=O)=O)ccc1Nc1c2ccccc2nc2ccccc12`?
MrgX1 PAM: inactive; MrgX1 agonist: inactive; MrgX1 antag: -6.7*; MrgX1 ant reconf: inactive; HEK293 Ca flux: inactive; HEK293 Ca counter: inactive; HEK293 Ca cntr2: inactive

What do the screens show for `COc1cc2c(cc1OC)N1C(=O)CC(OCC(=O)O)C3C4CC5(CCN5C(=O)C4=O)C2C31` (stereo unspecified)?
RGS4 act: inactive; MrgX1 PAM: inactive; MrgX1 agonist: inactive; MrgX1 antag: -6*; RGS4 inh: inactive; MrgX1 ant reconf: inactive; HEK293 Ca flux: inactive; HEK293 Ca counter: inactive; HEK293 Ca cntr2: inactive

What do the screens show for `O=c1[nH]c(C(F)(F)F)nc2c1nnn2Cc1ccccc1F`?
RGS4 act: inactive; MrgX1 PAM: inactive; MrgX1 agonist: inactive; MrgX1 antag: -5.2*; RGS4 inh: inactive; MrgX1 ant reconf: inactive; HEK293 Ca flux: inactive; HEK293 Ca counter: inactive; HEK293 Ca cntr2: inactive

Assay outcomes (PubChem BioAssay)
